The results in this text go back to ChEMBL document CHEMBL1275535, “Pharmacodynamic modeling of aminoglycosides against Pseudomonas aeruginosa and Acinetobacter baumannii: identifying dosing regimens to suppress resistance development” (2008).

Converted amounts (≈) assume the structure as drawn. The source made the active and inactive calls.

The test system of test [1] is Pseudomonas aeruginosa. The test is described as follows: Ratio of Cmax to MIC for Pseudomonas aeruginosa ATCC 27853 in PK/PD model at 2000 mg administered every 24 hrs. The test is classed as functional.
In test [2] the test system is Pseudomonas aeruginosa. Put plainly: Antibacterial activity against Pseudomonas aeruginosa ATCC 27853 after 24 hrs by modified broth macrodilution method. The test is classed as functional, organism-based. An outline of the steps: (§1)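 Ca-MHB broth macrodilution per modified CLSI method, with serial twofold aminoglycoside dilutions and about 5 x 10^5 CFU/ml final inoculum from isolates subcultured twice on 5% blood agar. MIC was the lowest concentration with no visible growth after 24 h at 35°C in ambient air. Run in duplicate and repeated on at least one separate day.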

Test [3] relates to Pseudomonas aeruginosa. Put plainly: Ratio of Cmax to MIC for Pseudomonas aeruginosa ATCC 27853 in PK/PD model at 1500 mg administered every 12 hrs. The test is classed as functional.
Test [4] deals with Pseudomonas aeruginosa. The test is described as follows: Bactericidal activity against Pseudomonas aeruginosa ATCC 27853 assessed as maximal kill rate constant for the bacterial population by time-kill study. The test is classed as functional, organism-based. An outline of the steps:
(§2)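 Parameters were fitted by mathematical modeling to 24 h time-kill data with gentamicin at 0 to 32 mg/liter and a baseline inoculum of 10^7 CFU/ml. Intrinsic growth rate (Kg) and maximal population size came from placebo controls. Kill-function parameters were then fitted to all active-treatment data simultaneously.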

Test [5] relates to Pseudomonas aeruginosa. The test is described as follows: Bactericidal activity against Pseudomonas aeruginosa ATCC 27853 assessed as concentration to achieve 50% of the maximal kill rate for the bacterial population by time-kill study. The test is classed as functional, organism-based. An outline of the steps:
as §2

Test [6] concerns Pseudomonas aeruginosa. Put plainly: Bactericidal activity against Pseudomonas aeruginosa ATCC 27853 assessed as maximum population size by time-kill study. The test is classed as functional, organism-based. An outline of the steps:
as §2

Test [7] relates to Pseudomonas aeruginosa. The test is described as follows: Bactericidal activity against Pseudomonas aeruginosa ATCC 27853 assessed as growth rate constant for the bacterial population by time-kill study. The test is classed as functional, organism-based. An outline of the steps:
as §2

For test [8], the system named is Acinetobacter baumannii. Put plainly: Bactericidal activity against Acinetobacter baumannii ATCC BAA 747 assessed as maximum population size by time-kill study. The test is classed as functional. An outline of the steps: (§3)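 24-h time-kill data at a baseline inoculum of 10^7 CFU/ml were fitted to a mathematical model of a heterogeneous population. The fit ran in two steps. Growth rate (Kg) and maximal population size came from placebo control experiments. Those estimates were then held fixed while the kill-function parameters (maximal kill rate, concentration for 50% of maximal kill) were fitted to all active-treatment data together.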

Test [9] has as its system Acinetobacter baumannii. The test is described as follows: Bactericidal activity against Acinetobacter baumannii ATCC BAA 747 at >16 mg/liter after 2 hrs by time-kill study. The test is classed as functional, organism-based.
Test [10] relates to Acinetobacter baumannii. Put plainly: Antibacterial activity against Acinetobacter baumannii ATCC BAA 747 after 24 hrs by modified broth macrodilution method. The test is classed as functional. The note with it: ATCC BAA 747, 24 h. An outline of the steps: as §1
Test [11] deals with Acinetobacter baumannii. Put plainly: Bactericidal activity against Acinetobacter baumannii ATCC BAA 747 assessed as growth rate constant for the bacterial population by time-kill study. The test is classed as functional. An outline of the steps: as §3
Test [12] deals with Acinetobacter baumannii. The test is described as follows: Bactericidal activity against Acinetobacter baumannii ATCC BAA 747 assessed as concentration to achieve 50% of the maximal kill rate for the bacterial population by time-kill study. The test is classed as functional. An outline of the steps: as §3
Test [13] deals with Acinetobacter baumannii. Put plainly: Bactericidal activity against Acinetobacter baumannii ATCC BAA 747 assessed as maximal kill rate constant for the bacterial population by time-kill study. The test is classed as functional. An outline of the steps: as §3

As for GENTAMICIN, the Ratio with Pseudomonas aeruginosa [1] came out at 30; in the test on Pseudomonas aeruginosa [3], 36. Also, the minimum bactericidal concentration (MBC) in the test with Pseudomonas aeruginosa [2] amounted to 2 µg/mL. Further, the lowest concentration to inhibit growth against Pseudomonas aeruginosa [2] (MIC) was 2 µg/mL. For the same compound, the values for the Activity with Pseudomonas aeruginosa [4], with Pseudomonas aeruginosa [6] and with Pseudomonas aeruginosa [7] were 4.68 h⁻¹, 9.8 ×10⁸ CFU/ml and 0.48 h⁻¹, respectively. Also, the C50k in the test on Pseudomonas aeruginosa [5] turned out to be 0.72 mg/L.
Turning to `NCC[C@H](O)C(=O)N[C@@H]1C[C@H](N)[C@@H](O[C@H]2O[C@H](CN)[C@@H](O)[C@H](O)[C@H]2O)[C@H](O)[C@H]1O[C@H]1O[C@H](CO)[C@@H](O)[C@H](N)[C@H]1O` [AMIKACIN], the figures for the Activity with Acinetobacter baumannii [8], in the test with Acinetobacter baumannii [11] and in the test on Acinetobacter baumannii [13] were 6.62 ×10⁸ CFU/ml, 0.55 h⁻¹ and 27.81 h⁻¹, respectively. In addition, the Ratio with Pseudomonas aeruginosa [1] amounted to 20; in the test on Pseudomonas aeruginosa [3], 13. Further, the result in the test on Acinetobacter baumannii [9] was Active. Besides, the MBC in the test on Acinetobacter baumannii [10] was found to be 8 µg/mL (≈ 13.7 µM). Moreover, the MIC in the test on Acinetobacter baumannii [10] turned out to be 4 µg/mL (≈ 6.83 µM). Moreover, the C50k in the test on Acinetobacter baumannii [12] worked out at 1.56 mg/L.

As usually defined, the MBC is the smallest concentration meeting the test's criterion for killing. The low end stands for greater bactericidal potency, the high end for weaker bactericidal potency. The term MIC denotes the least concentration at which growth counts as inhibited. Low readings indicate a more susceptible organism, high ones a less susceptible organism.
